Data set [1] deals with Rattus norvegicus. Nature of the data set: Antiinflammatory activity in Wistar albino rat assessed as inhibition of carrageenan-induced paw oedema at 100 mg/kg, po measured 3 hrs after carrageenan challenge. The data set is classed as functional. Summed up:
(§1)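 Albino rats, 6 per group, dosed orally at 100 mg kg^-1; ibuprofen 100 mg kg^-1 as standard. One hour after dosing, 0.1 ml of 1% carrageenan with 2% gum acacia in normal saline injected subplantar into the right hind paw. Paw volume measured by plethysmometer; % inhibition versus control calculated. One-way ANOVA with Dunnett's t test.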
(In general: The carrageenan paw model is a standard test of acute inflammation.)

In data set [2] the test system is Rattus norvegicus. Nature of the data set: Toxicity in Wistar albino rat assessed as mortality up to 3 g/kg, po after 24 hrs. The class given is organism-based. The note with it: in vivo, 3000 mg/kg. The method in brief: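 Albino rats of either sex, six per group, dosed orally from 100 up to 3000 mg kg^-1 body weight. Animals were watched continuously for 8 h for signs of acute toxicity such as altered motor activity, ataxia, tremors, convulsions, sedation and lacrimation, and were checked for mortality over a 24 h period. Food was withheld for 12 h before dosing.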

The test system of data set [3] is Rattus norvegicus. Nature of the data set: Toxicity in Wistar albino rat assessed as induction of haemorrhagic spots up to 3 g/kg, po after 8 hrs. The note with it: in vivo, 3000 mg/kg. The data set is classed as organism-based. The method in brief:
(§2)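 Acute toxicity: albino rats of either sex in groups of six, oral doses from 100 up to 3000 mg kg^-1. Rats observed continuously for 8 h for changes in motor activity, ataxia, tremors, convulsions, sedation and lacrimation. Ulceration and haemorrhagic spots also inspected.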

Data set [4] has as its system Rattus norvegicus. Nature of the data set: Antiinflammatory activity in Wistar albino rat assessed as inhibition of carrageenan-induced paw oedema at 100 mg/kg, po measured 4 hrs after carrageenan challenge. The data set is classed as functional. The method in brief: as §1
Data set [5] relates to Rattus norvegicus. Kind of data set: Analgesic activity in Wistar albino rat […] assessed as reaction time for tail withdrawal at 100 mg/kg, po after 30 mins by tail flick method. The data set is classed as functional. A general note: Hot-plate and tail-flick tests time the reaction to a heat stimulus.
For data set [6], the system named is Rattus norvegicus. Kind of data set: Antiinflammatory activity in Wistar albino rat assessed as inhibition of carrageenan-induced paw oedema at 100 mg/kg, po measured 2 hrs after carrageenan challenge. The data set is classed as functional. The method in brief:
as §1

Data set [7] relates to Rattus norvegicus. Kind of data set: Toxicity in Wistar albino rat assessed as induction of gastric ulceration up to 3 g/kg, po after 8 hrs. The data set is classed as organism-based, Stomach. The note with it: in vivo, 3000 mg/kg. Summed up:
as §2

For data set [8], the system named is Rattus norvegicus. Nature of the data set: Analgesic activity in Wistar albino rat […] assessed as reaction time for tail withdrawal at 100 mg/kg, po after 180 mins by tail flick method. The data set is classed as functional.
In data set [9] the test system is Rattus norvegicus. Nature of the data set: Analgesic activity in Wistar albino rat […] assessed as reaction time for tail withdrawal at 100 mg/kg, po after 60 mins by tail flick method. The data set is classed as functional. Summed up: (§3)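 Rat tail-flick test: latency for the rat to withdraw its tail from hot water at 55 ± 0.5 °C. Drugs given orally. Reaction time in seconds read at 60, 90, 120 and 300 min after dosing. Treated animals compared with control and with a nimesulide standard. Wistar albino rats, 150-200 g, either sex; food withdrawn 12 h before and during testing.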

Data set [10] concerns Rattus norvegicus. Kind of data set: Toxicity in Wistar albino rat assessed as effect on motor activity up to 3 g/kg, po after 8 hrs. Particulars: in vivo, 3000 mg/kg. The class given is organism-based. Summed up: as §2
The test system of data set [11] is Rattus norvegicus. Kind of data set: Toxicity in Wistar albino rat assessed as induction of convulsions and tremors up to 3 g/kg, po after 8 hrs. The data set is classed as organism-based. Particulars: in vivo, 3000 mg/kg. The method in brief: as §2
In data set [12] the test system is Rattus norvegicus. Kind of data set: Analgesic activity in Wistar albino rat […] assessed as reaction time for tail withdrawal at 100 mg/kg, po after 300 mins by tail flick method. The class given is functional. The method in brief: as §3
For data set [13], the system named is Rattus norvegicus. Nature of the data set: Analgesic activity in Wistar albino rat […] assessed as reaction time for tail withdrawal at 100 mg/kg, po after 120 mins by tail flick method. The class given is functional. The method in brief: as §3
The test system of data set [14] is Rattus norvegicus. Nature of the data set: Antiinflammatory activity in Wistar albino rat assessed as inhibition of carrageenan-induced paw oedema at 100 mg/kg, po measured 5 hrs after carrageenan challenge. The data set is classed as functional. The method in brief: as §1
The subject of data set [15] is Rattus norvegicus. Kind of data set: Analgesic activity in Wistar albino rat […] assessed as increase in reaction time for tail withdrawal at 100 mg/kg, po after 180 mins by tail flick method. The class given is functional.
Data set [16] concerns Rattus norvegicus. Nature of the data set: Toxicity in Wistar albino rat assessed as induction of sedation up to 3 g/kg, po after 8 hrs. The class given is organism-based. Particulars: in vivo, 3000 mg/kg. Summed up: as §2
In data set [17] the test system is Rattus norvegicus. Kind of data set: Antiinflammatory activity in Wistar albino rat assessed as inhibition of carrageenan-induced paw oedema at 100 mg/kg, po measured 0.5 hrs after carrageenan challenge. The class given is functional. Summed up: as §1
Data set [18] has as its system Rattus norvegicus. Nature of the data set: Antiinflammatory activity in Wistar albino rat assessed as inhibition of carrageenan-induced paw oedema at 100 mg/kg, po measured 1 hr after carrageenan challenge. The class given is functional. The method in brief: as §1
Data set [19] has as its system Rattus norvegicus. Nature of the data set: Analgesic activity in Wistar albino rat […] assessed as increase in reaction time for tail withdrawal at 100 mg/kg, po after 300 mins by tail flick method. The class given is functional. Summed up:
as §3

`Cc1ccc2c(Cc3nn4c(C#N)c(-c5ccc(Cl)cc5)nc4s3)coc2c1`: the inhibition in vivo (in general, the change of the read-out against control, counted positive when it falls) at 100 mg/kg in [1] worked out at 43.4%; in [4], 51.2%; in data set [6], 28%; in data set [14], 53.5%; in [17] it was 4.77%; in data set [18], 13.4%. Also, the Activity result is on record as “Non-toxic” in [2]; “Non-toxic” in data set [3]; 3.7 s in data set [5]; “Non-toxic” in data set [7]; 8.25 s in [8]; 4.067 s in data set [9]. In addition, the Activity result in data set [10] is “Non-toxic”; in data set [11], “Non-toxic”; in [12] it was 7.167 s; in data set [13] it was 6.617 s; in [15], 207.49%; in data set [16] it was “Non-toxic”. Besides, the Activity in data set [19] is 167.12%.

For `Cc1ccc2c(Cc3nn4c(CO)c(-c5ccc(Br)cc5)nc4s3)coc2c1`, the inhibition in vivo at 100 mg/kg in data set [1] came to 36.6%; in [4], 44.9%; in [6] it was 13.1%; in data set [14], 47.3%; in data set [17] it was 2.38%; in data set [18], 7.2%. Further, the Activity result in data set [2] is “Non-toxic”; in data set [3], “Non-toxic”; in [5] it was 3.667 s; in data set [7], “Non-toxic”; in data set [8], 7.4 s; in data set [9], 4.583 s. The Activity entry in data set [10] is listed as “Non-toxic”; in data set [11] it was “Non-toxic”; in data set [12], 6.067 s; in [13], 5.917 s; in data set [15], 177.3%; in data set [16], “Non-toxic”. Besides, in data set [19], the Activity is reported as 126.12%.

For `Cc1ccc2c(Cc3nn4c(/C=N/O)c(-c5ccc(Cl)cc5)nc4s3)coc2c1`, the inhibition in vivo at 100 mg/kg in [1] was determined as 10%; in [4] it was 11.1%; in [6], 11.2%; in data set [14] it was 31%; in data set [17], 6%; in data set [18], 5.19%. The Activity entry in [2] is reported as “Non-toxic”; in data set [3] it was “Non-toxic”; in data set [5], 2.483 s; in data set [7], “Non-toxic”; in [8], 2.717 s; in [9], 2.667 s. Also, the Activity entry in data set [10] is on record as “Non-toxic”; in data set [11] it was “Non-toxic”; in data set [12], 2.6 s; in [13], 2.633 s; in [15] it was 1.26%; in [16], “Non-toxic”. The Activity in data set [19] is given as -3.09%.

Take `Cc1ccc2c(Cc3nn4c(CO)c(-c5ccc(Cl)cc5)nc4s3)coc2c1`: the inhibition in vivo at 100 mg/kg in [1] was determined as 45.9%; in data set [4], 54.3%; in data set [6] it was 28.9%; in [14], 58.9%; in data set [17], 9.61%; in data set [18] it was 14.5%. Further, the Activity entry is listed as “Non-toxic” in data set [2]; “Non-toxic” in data set [3]; 3.65 s in data set [5]; “Non-toxic” in [7]; 7.133 s in data set [8]; 4.35 s in data set [9]. For the same molecule, the Activity entry in [10] was “Non-toxic”; in data set [11], “Non-toxic”; in data set [12] it was 5.433 s; in data set [13] it was 5.467 s; in data set [15], 165.85%; in data set [16], “Non-toxic”. Moreover, the Activity in data set [19] is on record as 102.49%.

In the case of `Cc1ccc2c(Cc3nn4c(C=O)c(-c5ccc(Br)cc5)nc4s3)coc2c1`, the inhibition in vivo at 100 mg/kg is 10.8% in data set [1]; 10.2% in data set [4]; 11.2% in data set [6]; 12.4% in data set [14]; 1.15% in [17]; 12.4% in [18]. Moreover, the Activity result was “Non-toxic” in [2]; “Non-toxic” in data set [3]; 3.983 s in data set [5]; “Non-toxic” in data set [7]; 9.083 s in [8]; 4.433 s in data set [9]. The Activity result in [10] was “Non-toxic”; in data set [11] it was “Non-toxic”; in [12], 7.55 s; in [13] it was 6.5 s; in [15] it was 238.53%; in data set [16] it was “Non-toxic”. For the same molecule, the Activity in data set [19] was found to be 181.4%.

Source of the values: ChEMBL document CHEMBL1140193, “Synthesis and anti-inflammatory evaluation of methylene bridged benzofuranyl imidazo[2,1-b][1,3,4]thiadiazoles” (Eur J Med Chem, 2008).
